Measurements of several laboratories.
Compare with care: the assays were run in different laboratories. ≈ marks a conversion by molar mass, not a printed value.
Technique: broth dilution

SMILES	organism	test	system	setting	quantity	result
C[C@@H]1O[C@@H](OC[C@H]2O[C@@H](Oc3c(-c4ccc(O)c(O)c4)oc4cc(O)cc(O)c4c3=O)[C@H](O)[C@@H](O)[C@@H]2O)[C@H](O)[C@H](O)[C@H]1O	Streptococcus sobrinus	microbial growth	–	24 h	MIC	200 mg/L (≈ 328 µM)
OC(Cn1cncn1)(Cn1cncn1)c1ccc(F)cc1F	Aspergillus niger	microbial growth	–	–	MIC	10 mg/L (≈ 32.7 µM)
O=C1OC[C@H]2OC(O)[C@H](O)[C@@H](O)[C@@H]2OC(=O)c2cc(O)c(O)c(O)c2-c2c(O)c(O)c3oc(=O)c4c(c(O)c(O)c5oc(=O)c2c3c54)-c2c1cc(O)c(O)c2O (mixture of isomers)	Streptococcus sobrinus	microbial killing	–	–	MBC	200 mg/L
C/C(=N\C1CCCCC1/N=C(\C)c1c(O)c2ccccc2oc1=O)c1c(O)c2ccccc2oc1=O (centres unmarked)	Aspergillus niger	microbial growth	–	48 h	MIC	15.6 mg/L (≈ 32.1 µM)
O=C(Nc1ccc2[nH]ccc2c1)c1ccc(COC(Cn2ccnc2)c2ccc(Cl)cc2Cl)cc1 (centres unmarked)	Lodderomyces parapsilosis	microbial growth	–	–	MIC80	32 mg/L (≈ 63.3 µM)
C/C(=N\CCNCC/N=C(\C)c1c(O)c2ccccc2oc1=O)c1c(O)c2ccccc2oc1=O	Aspergillus niger	microbial growth	–	48 h	MIC	62.5 mg/L (≈ 131 µM)
CO/N=C(\C(=O)N[C@@H]1C(=O)N2C(C(=O)O)=C(CSc3nc(=O)c(=O)[nH]n3C)CS[C@H]12)c1csc(N)n1	Neisseria gonorrhoeae	microbial growth	ATCC49226	–	MIC	0.008 mg/L (≈ 0.0144 µM)
O=C(Nc1cccc(Cl)c1)c1ccc(COC(Cn2ccnc2)c2ccc(Cl)cc2Cl)cc1 (centres unmarked)	Lodderomyces parapsilosis	microbial growth	–	–	MIC80	0.06 mg/L (≈ 0.12 µM)
O=C1O[C@H]2[C@@H]3OC(=O)c4cc(O)c(O)c(O)c4-c4c(O)c(O)c5oc(=O)c6c(c(O)c(O)c7oc(=O)c4c5c76)-c4c(cc(O)c(O)c4O)C(=O)OC[C@H]3OC(O)[C@@H]2OC(=O)c2cc(O)c(O)c(O)c2-c2c1cc(O)c(O)c2O (mixture of isomers)	Streptococcus sobrinus	microbial growth	–	24 h	MIC	100 mg/L
O=C(Nc1ccccc1)c1ccc(COC(Cn2ccnc2)c2ccc(Cl)cc2Cl)cc1 (centres unmarked)	Lodderomyces parapsilosis	microbial growth	–	–	MIC80	0.125 mg/L (≈ 0.268 µM)
O=C(O[C@@H]1O[C@@H]2COC(=O)c3cc(O)c(O)c(O)c3-c3c(cc(O)c(O)c3O)C(=O)O[C@H]([C@H]1O)[C@@H]2O)c1cc(O)c(O)c(O)c1	Streptococcus sobrinus	microbial growth	–	24 h	MIC	200 mg/L (≈ 315 µM)
C/C(=N\CCNCCNCC/N=C(\C)c1c(O)c2ccccc2oc1=O)c1c(O)c2ccccc2oc1=O	Aspergillus niger	microbial growth	–	48 h	MIC	31.2 mg/L (≈ 60.3 µM)
O=c1oc2c(O)c(O)cc3c(=O)oc4c(O)c(O)cc1c4c23	Streptococcus sobrinus	microbial growth	–	24 h	MIC	100 mg/L (≈ 331 µM)
Clc1ccc(COC(Cn2ccnc2)c2ccc(Cl)cc2Cl)c(Cl)c1 (centres unmarked)	Lodderomyces parapsilosis	microbial growth	–	–	MIC80	0.06 mg/L (≈ 0.144 µM)
C/C(=N\C(=S)/N=C(\C)c1c(O)c2ccccc2oc1=O)c1c(O)c2ccccc2oc1=O	Aspergillus niger	microbial growth	–	48 h	MIC	3.9 mg/L (≈ 8.7 µM)
O=C(Nc1ccc(F)cc1)c1ccc(COC(Cn2ccnc2)c2ccc(Cl)cc2Cl)cc1 (centres unmarked)	Lodderomyces parapsilosis	microbial growth	–	–	MIC80	0.125 mg/L (≈ 0.258 µM)
Oc1cc(O)c2c(c1)O[C@H](c1cc(O)c(O)c(O)c1)[C@@H](O)C2	Streptococcus sobrinus	microbial killing	–	–	MBC	400 mg/L (≈ 1310 µM)
C/C(=N\c1nc(N)nc(/N=C(\C)c2c(O)c3ccccc3oc2=O)n1)c1c(O)c2ccccc2oc1=O	Aspergillus niger	microbial growth	–	48 h	MIC	31.2 mg/L (≈ 62.7 µM)
O=C(Nc1ccc2cccnc2c1)c1ccc(COC(Cn2ccnc2)c2ccc(Cl)cc2Cl)cc1 (centres unmarked)	Lodderomyces parapsilosis	microbial growth	–	–	MIC80	2 mg/L (≈ 3.87 µM)
Cc1ccc(C(C)C)c(OC2=C(Cl)C(=O)c3ccccc3C2=O)c1	Aspergillus niger	microbial growth	–	–	MIC	10 mg/L (≈ 29.3 µM)
